Source: ChEMBL document CHEMBL1154451, “Simple and efficient synthesis of novel glycosyl thiourea derivatives as potential antitumor agents” (Eur J Med Chem, 2008)

What was measured:
[1] = Cytotoxicity against human PG cells after 48 hrs by MTT assay; format: functional, cell-based
How it was run: (§1)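 Tumour cells seeded at 3–5 × 10⁴ cells/mL and cultured 24 h, then medium containing test compound at various concentrations added (plain medium for controls). Exposure 48 h, followed by MTT read-out with absorbance measured at 490 nm. EC50 values reported; compounds tested up to […].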

Bel-7402 = experiment: Cytotoxicity against human Bel7402 cells after 48 hrs by MTT assay; format: functional, cell-based; details: Bel-7402, 48 h; how it was run: as §1

Work on `Cc1cn([C@H]2C[C@H](N=[N+]=[N-])[C@@H](CO)O2)c(=O)[nH]c1=O` [ZIDOVUDINE] yielded an EC50 [1] of 580 nM and an EC50 (Bel-7402) of 4620 nM.
